Tests used:
Renin [1] = biological target: T1, Renin (Homo sapiens, UniProt P00797); test: Concentration required for 50% inhibition of human kidney renin
T1 sequence (P00797 whole entry): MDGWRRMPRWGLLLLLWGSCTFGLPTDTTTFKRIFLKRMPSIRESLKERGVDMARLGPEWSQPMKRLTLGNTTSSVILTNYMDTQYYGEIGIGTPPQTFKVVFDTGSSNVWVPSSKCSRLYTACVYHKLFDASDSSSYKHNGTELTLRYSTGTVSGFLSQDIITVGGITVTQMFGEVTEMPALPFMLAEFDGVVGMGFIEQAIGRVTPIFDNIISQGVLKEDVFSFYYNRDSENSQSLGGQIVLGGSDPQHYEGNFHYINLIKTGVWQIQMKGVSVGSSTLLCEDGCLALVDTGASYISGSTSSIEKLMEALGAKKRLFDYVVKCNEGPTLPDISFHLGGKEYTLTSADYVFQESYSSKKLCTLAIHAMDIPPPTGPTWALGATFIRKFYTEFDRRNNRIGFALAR

Renin [2] = biological target: T1, Renin; test: Concentration required for 50% inhibition of human plasma renin; type: cell-free
Method in brief: (§1)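 Plasma renin from dog, human, rat, rhesus monkey or sheep plasma; assayed by a previously described plasma method, modified to be buffered at pH 7.4; IC50 in M.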

Renin [3] = biological target: T2, Renin (Rattus norvegicus, UniProt P08424); test: Concentration required for 50% inhibition of rat plasma renin; type: cell-free; method in brief: as §1
T2 sequence (P08424 whole entry): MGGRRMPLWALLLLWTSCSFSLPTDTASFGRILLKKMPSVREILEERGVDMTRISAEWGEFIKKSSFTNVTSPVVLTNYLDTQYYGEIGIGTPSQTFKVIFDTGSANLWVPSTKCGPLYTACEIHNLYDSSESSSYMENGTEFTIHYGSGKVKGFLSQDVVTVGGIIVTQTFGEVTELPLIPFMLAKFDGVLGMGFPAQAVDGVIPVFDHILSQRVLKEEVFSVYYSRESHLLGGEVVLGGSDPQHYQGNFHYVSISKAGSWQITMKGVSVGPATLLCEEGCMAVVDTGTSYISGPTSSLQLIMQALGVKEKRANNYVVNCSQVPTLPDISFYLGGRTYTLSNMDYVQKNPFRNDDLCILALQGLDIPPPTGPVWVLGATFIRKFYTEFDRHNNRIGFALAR

Renin (Macaca mulatta) = test: Concentration required for 50% inhibition of rhesus monkey plasma renin
Renin (Canis familiaris) = test: Concentration required for 50% inhibition of dog plasma renin
Renin (Ovis aries) = test: Concentration required for 50% inhibition of sheep plasma renin
Pepsin A = Pepsin A (Homo sapiens, UniProt P0DJD9); test: Inhibition of pepsin
Pepsin A, sequence (P0DJD9 whole entry): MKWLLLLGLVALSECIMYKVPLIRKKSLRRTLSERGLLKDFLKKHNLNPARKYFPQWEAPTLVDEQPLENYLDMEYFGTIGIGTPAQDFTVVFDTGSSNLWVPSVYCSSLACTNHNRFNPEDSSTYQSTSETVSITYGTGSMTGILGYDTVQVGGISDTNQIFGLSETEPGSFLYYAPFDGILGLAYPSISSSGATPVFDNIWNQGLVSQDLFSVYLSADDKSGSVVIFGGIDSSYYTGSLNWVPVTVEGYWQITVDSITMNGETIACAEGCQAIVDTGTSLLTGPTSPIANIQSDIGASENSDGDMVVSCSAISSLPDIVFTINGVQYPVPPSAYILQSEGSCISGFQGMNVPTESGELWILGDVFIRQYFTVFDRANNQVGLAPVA
Method in brief: (§2)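 Pepsin and cathepsin D inhibition measured by an earlier-described method; inhibitor tested at concentrations up to 10^-4 M.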

Cathepsin D = Cathepsin D (Homo sapiens, UniProt P07339); test: Concentration required for 50% inhibition of cathepsin D; method in brief: as §2
Cathepsin D, sequence (P07339 65-162 limits assumed): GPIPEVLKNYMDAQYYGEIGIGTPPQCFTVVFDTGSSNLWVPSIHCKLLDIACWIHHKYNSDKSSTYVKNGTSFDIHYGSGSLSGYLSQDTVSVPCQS
Cathepsin D, sequence (P07339 169-412 limits assumed): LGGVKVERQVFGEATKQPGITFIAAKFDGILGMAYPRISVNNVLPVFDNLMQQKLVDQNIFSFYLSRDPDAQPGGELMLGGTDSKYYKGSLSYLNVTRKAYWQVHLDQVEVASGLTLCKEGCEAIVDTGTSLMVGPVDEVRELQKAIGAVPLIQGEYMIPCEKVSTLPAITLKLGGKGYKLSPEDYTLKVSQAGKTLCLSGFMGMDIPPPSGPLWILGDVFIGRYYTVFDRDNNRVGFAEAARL

Row | Compound | IC50 (Renin [1]) | IC50 (Renin [2]) | IC50 (Renin [3]) | IC50 (Renin (Macaca mulatta)) | IC50 (Renin (Canis familiaris)) | IC50 (Renin (Ovis aries)) | IC50 (Pepsin A) | IC50 (Cathepsin D)
1 | N[C@H]1CC[C@@H](C(=O)N[C@@H](Cc2ccccc2)C(=O)NC(Cc2c[nH]cn2)C(=O)N[C@@H](CC2CCCCC2)[C@@H](O)[C@@H](O)[C@H](O)[C@H](O)CO)CC1 (stereo partly specified) | 12 nM | 22 nM | – | – | – | – | – | –
2 | CN(CCN(C)C(=O)N1CCOCC1)C(=O)O[C@@H](Cc1ccccc1)C(=O)NC(Cc1cnc[nH]1)C(=O)N[C@@H](CC1CCCCC1)[C@@H](O)[C@@H](O)[C@H](O)[C@H](O)CO (stereo partly specified) | 2.4 nM | 1.5 nM | – | – | – | – | – | –
3 | CCC[C@H](NC(=O)[C@H](Cc1ccccc1)NC(=O)[C@@H](N)[C@@H](C)CC)C(=O)N[C@@H](CC1CCCCC1)[C@@H](O)[C@@H](O)[C@H](O)[C@@H](O)CO | 120 nM | 420 nM | – | – | – | – | – | –
4 | CC(C)(C)S(=O)(=O)CC(Cc1ccccc1)C(=O)NC(Cc1c[nH]cn1)C(=O)N[C@@H](CC1CCCCC1)[C@@H](O)[C@@H](O)[C@H](O)[C@H](O)CO (stereo partly specified) | 4.4 nM | 4.5 nM | 8 µM | 11 nM | 110 nM | 100 nM | > 100 µM | > 100 µM
5 | CCC[C@H](NC(=O)[C@H](Cc1ccccc1)NC(=O)[C@@H](N)[C@@H](C)CC)C(=O)N[C@@H](CC1CCCCC1)[C@@H](O)[C@@H](O)[C@H](O)[C@H](O)CO | 50 nM | 110 nM | – | – | – | – | – | –
